Results filed as inconclusive are left out.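 Rule for the calls, unless noted: active = RAM network inhibition above 8.4% in each of two replicates, 3 SD over the compound average; inconclusive = above 8.4% inhibition in only one replicate; inactive = 8.4% inhibition or less in each replicate.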
Tests used:
[1] = S. cerevisiae growth inhibition in permissive medium (OD615), pilot counter-assay for S. cerevisiae lifespan shortening project, permissive growth control (AID 705;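 active = growth inhibition above 25% in both replicates, a cutoff set 3 SD above the mean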); settings: OD615, 24 h, at 10 µM, stronger effect = higher value
Procedure, shortened: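 System – S. cerevisiae with engineered DeaD lifespan system · Buffer or medium – SC raffinose/galactose permissive medium · Schedule – cells pre-grown 4 h, then 24 h compound exposure, 30 °C humidified · Technique – culture turbidity as optical density at 615 nm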

[2] = S. cerevisiae growth inhibition in restrictive medium, OD615, pilot screen, restrictive growth control, yeast lifespan reduction project (AID 706;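 active = growth inhibition above a set limit, 3 SD over mean compound inhibition, in both replicates, cut at about 43% in these data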;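 note: modified DeaD lifespan yeast strain shifted to restrictive glucose medium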); settings: OD615, 48 h, at 10 µM, stronger effect = higher value
Procedure, shortened: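 Material: engineered S. cerevisiae DeaD strain / Medium: glucose-based CSMM-D restrictive medium / Compound: single dose of 10 µM compound final, 0.25% DMSO / Timing: 4 h pre-incubation, 48 h exposure at 30 °C / Technique: OD615 absorbance reading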

[3] = doxorubicin toxicity protection in MRP-1 cells – H69AR cells, CellTiter-Glo, duplicate, MRP-1 activator project, pilot screen (AID 807;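 active = viability increase at or above a cutoff of the median across tested compounds plus 3 SD, cut at about 8.5% in these data, passing the limit was not always enough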;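 note: compound pretreatment 18-22 h then 72 h combined with doxorubicin; 0% = doxorubicin alone and 100% = vehicle without doxorubicin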); settings: H69AR viability with doxorubicin, CellTiter-Glo luminescence; at 10 µM; stronger effect = higher value
[4] = viability of HCT116 without oncogenic beta-catenin – human colon tumor cells, pilot screen (AID 823;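 active = cell viability at or below a set limit in both duplicate runs, the limit being the all-compound median minus 4 SD, cut at about 23% in these data, passing the limit was not always enough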;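 note: 0% = wells killed by 20 µM Hyamine and 100% = untreated DMSO cell wells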); settings: HCT116 beta-catenin knockout viability, CellTiter-Glo, 60 h; at 10 µM; stronger effect = lower value
[5] = viability of PTEN-null HCT116 cells – cell-based, HCT116 clonal line, CellTiter-Glo, pilot screen (AID 824;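 active = viability at or below 27.92% in each of two runs, the all-compound median minus 4 SD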;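 note: 0% = 20 µM Hyamine control and 100% = vehicle cell control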); settings: HCT116 PTEN-deleted viability, 60 h, at 10 µM, stronger effect = lower value
[6] = RAM pathway blockade in budding yeast – dse1pr::URA3 reporter, 5-FOA selection, pilot screen (AID 869;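 active = inhibition over a set limit, the all-compound mean plus 3 SD, in both replicate runs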;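 note: 0% = DMSO wells with no growth and 100% = 10 µM 1-NA-PP1 with full growth; RAM network block rescues cells from 5-FOA so hits raise OD615 growth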); settings: S. cerevisiae dse1pr::URA3 5-FOA growth, OD615, 2 d; at 10 µM; stronger effect = higher value; strain carries analog-sensitive mutant Cbk1 kinase
[7] = RAM signaling pathway blockade in yeast – S. cerevisiae, Pdr1DBD-CYC8 efflux-inhibited sensitized strain, primary screen (AID 1298);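 note: 0% = DMSO untreated cells without growth and 100% = 10 µM 1-NA-PP1 full growth; higher means more yeast growth rescued from 5-FOA killing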; settings: S. cerevisiae cbk1-as DSE1-URA3 strain, 5-FOA growth OD615, 2 d; at 50 µM; stronger effect = higher value

CCC/C(=C1/C(=O)CC(C)(C)C(C(=O)OC)C1=O)N1CCCC1 (stereo unspecified)
inactive: growth inhibition [1] -4.46% | growth inhibition [2] 5.2% | viability increase [3] -1.41% | viability [4] 95.1% | viability [5] 97.5% | inhibition [6] 1.51% | RAM network inhibition [7] -2.05%

CCOC(=O)N1CCN(c2c(N3CCOCC3)c(=O)c2=O)CC1
inactive: growth inhibition [1] 1.49% | growth inhibition [2] -13.2% | viability increase [3] 0.58% | viability [4] 106% | viability [5] 97.2% | inhibition [6] 2.57% | RAM network inhibition [7] -0.73%

COc1ccc(OC)c(NC(=O)c2nnn(CCc3ccccc3)c2N)c1
inactive: growth inhibition [1] -5.97% | growth inhibition [2] -3.14% | viability increase [3] -4.62% | viability [4] 88% | viability [5] 89.7% | inhibition [6] 1.85% | RAM network inhibition [7] 13.1%

CCOC(=O)c1sc(NCCNc2nc(C)c(C(=O)OCC)s2)nc1C
inactive: growth inhibition [1] 2.36% | growth inhibition [2] -21.8% | viability increase [3] -3.12% | viability [4] 94.1% | viability [5] 89% | inhibition [6] 0.595% | RAM network inhibition [7] 5.86%

CCSCCOC(=O)C1=C(C)NC(=O)NC1c1ccccc1 (stereo unspecified)
inactive: growth inhibition [1] -4.77% | growth inhibition [2] -1.22% | viability increase [3] 0.68% | viability [4] 105% | viability [5] 98.1% | inhibition [6] 1.47% | RAM network inhibition [7] 0.3%

O=C(NCCOC(=O)c1ccc(C(=O)OCCNC(=O)c2ccccc2)o1)c1ccccc1
inactive: growth inhibition [1] 4.22% | growth inhibition [2] 13.6% | viability increase [3] 0.02% | viability [4] 100% | viability [5] 103% | inhibition [6] 1.25% | RAM network inhibition [7] 6.33%

CCCN1Cc2cccc(C(=O)N3CCN(c4cc(Cl)ccc4C)CC3)c2C1=O
inactive: growth inhibition [1] 1.4% | growth inhibition [2] -10.8% | viability increase [3] -0.17% | viability [4] 70.5% | viability [5] 66.7% | inhibition [6] 0.375% | RAM network inhibition [7] 1.65%

C/C(=C\C(=O)c1ccc(C)cc1)Nc1cccc(O)c1
inactive: growth inhibition [1] 4.13% | growth inhibition [2] -2.96% | viability increase [3] -4.74% | viability [4] 99.2% | viability [5] 92.8% | inhibition [6] 2.13% | RAM network inhibition [7] -0.26%

Cc1cccc(CSc2nnc(Cn3c(=O)sc4ccccc43)n2C)c1
inactive: growth inhibition [1] -2.34% | growth inhibition [2] 1.82% | viability increase [3] -1.45% | viability [4] 86.4% | viability [5] 87.3% | inhibition [6] -0.065% | RAM network inhibition [7] 4.9%

c1ccc2c(c1)nc1n2CCN1CCNC1CCCCC1
inactive: growth inhibition [1] -11.4% | growth inhibition [2] -11.7% | viability increase [3] -1.96% | viability [4] 94.2% | viability [5] 98.6% | inhibition [6] 0.065% | RAM network inhibition [7] 1.2%

CC1(C)Cc2c(C#N)c(NC3CCCCC3)nc(-c3ccco3)c2CO1
inactive: growth inhibition [1] -15.4% | growth inhibition [2] -17.4% | viability increase [3] -6.33% | viability [4] 80.3% | viability [5] 76.3% | inhibition [6] 3.23% | RAM network inhibition [7] 0.53%

CCCc1nnc(NC(=O)CC(=O)OCC)s1
inactive: growth inhibition [1] 6.47% | growth inhibition [2] -8.03% | viability increase [3] -1.07% | viability [4] 97% | viability [5] 93.1% | inhibition [6] 0.96% | RAM network inhibition [7] -0.11%

Cc1ccccc1NS(=O)(=O)c1cccc(-c2nnc(-c3ccccc3)o2)c1
inactive: growth inhibition [1] -8.74% | growth inhibition [2] -5.78% | viability increase [3] -0.75% | viability [4] 93.6% | viability [5] 85.7% | inhibition [6] 3.65% | RAM network inhibition [7] 4.08%

COCc1cc(C)nc2sc(C(=O)Nc3nccs3)c(N)c12
inactive: growth inhibition [1] -7.22% | growth inhibition [2] 11.6% | viability increase [3] -5.32% | viability [4] 109% | viability [5] 97.5% | inhibition [6] 0.145% | RAM network inhibition [7] 2.07%

CCOC(=O)N1CCN(C(=O)CS(=O)Cc2nc(-c3ccc(C)cc3)oc2C)CC1 (stereo unspecified)
inactive: growth inhibition [1] -5.11% | growth inhibition [2] 7.44% | viability increase [3] -1.59% | viability [4] 89.3% | viability [5] 92.1% | inhibition [6] 1.68% | RAM network inhibition [7] 7.07%

CCOC(=O)CSc1n[nH]c(-c2ccco2)n1
inactive: growth inhibition [1] -16.1% | growth inhibition [2] -17% | viability increase [3] -1.01% | viability [4] 93.8% | viability [5] 102% | inhibition [6] 0.85% | RAM network inhibition [7] 4.21%

COc1ccc(N(CC(=O)N2CCCCC2)S(=O)(=O)c2c(C)nn(C)c2C)cc1
inactive: growth inhibition [1] -5.81% | growth inhibition [2] 5.36% | viability increase [3] -2.35% | viability [4] 105% | viability [5] 96.7% | inhibition [6] 1.69% | RAM network inhibition [7] 2.99%

CC(C)c1ccc2c(c1)C(=O)NC(C)(C)C2
inactive: growth inhibition [1] -8.81% | growth inhibition [2] -11.3% | viability increase [3] -2.07% | viability [4] 116% | viability [5] 97.8% | inhibition [6] 1.88% | RAM network inhibition [7] 4.27%

Reference: PubChem BioAssay
